Columns and labels:
CCRF-CEM [1] = test: Growth inhibition of dCK deficient CEM cells by MTT assay in presence of dipyridamole; conditions: Homo sapiens
NCI-H460 [2] = test: Growth inhibition of H460 cells by SRB assay; format: functional, cell-based; conditions: Homo sapiens
Summary of the method: (§1)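 Cells seeded at 5000/well and exposed to a range of drug concentrations for 72 h at 37 °C, 5% CO2, then read by SRB. A2780 and its dCK-deficient variant AG6000 were grown in DMEM; A549, H292 and H460 in RPMI; both media had 10% FCS and 20 mM HEPES. OD was read at 540 or 492 nm. Relative growth = (ODtreated − ODzero)/(ODcontrol − ODzero) × 100%, with ODzero taken at drug addition.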

CCRF-CEM [3] = test: Growth inhibition of dCK deficient CEM cells by MTT assay; conditions: Homo sapiens
[4] = Growth inhibition of AG6000 cells by SRB assay in presence of dipyridamole; format: functional, cell-based; conditions: Homo sapiens
Summary of the method: (§2)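 SRB growth assay run with the nucleoside transport inhibitor dipyridamole at 1 µM final. Cells were seeded at 5000/well and exposed to a range of drug concentrations for 72 h at 37 °C, 5% CO2. Media: DMEM for A2780 and the dCK-deficient AG6000; RPMI for A549, H292 and H460; each with 10% FCS and 20 mM HEPES. Relative growth was calculated against ODzero and untreated controls.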

SW1573 [5] = test: Growth inhibition of SW1573 cells by SRB assay; format: functional, cell-based; conditions: Homo sapiens
Summary of the method: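 SW1573 NSCLC cells grown in DMEM with 10% FCS and 20 mM HEPES at 37 °C, 5% CO2. Seeded at 5000 cells/well and exposed to a range of drug concentrations for 72 h, then SRB assay. OD read at 540 or 492 nm. Relative growth = (ODtreated − ODzero)/(ODcontrol − ODzero) × 100%, with ODzero taken at drug addition.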

A2780 [6] = test: Growth inhibition of A2780 cells by SRB assay; format: functional, cell-based; conditions: Homo sapiens
Summary of the method: as §1

[7] = Growth inhibition of AG6000 cells by SRB assay; format: functional, cell-based; conditions: Homo sapiens
Summary of the method: as §1

NCI-H460 [8] = test: Growth inhibition of H460 cells by SRB assay in presence of dipyridamole; format: functional, cell-based; conditions: Homo sapiens
Summary of the method: as §2

CCRF-CEM [9] = test: Growth inhibition of CEM cells by MTT assay; conditions: Homo sapiens
A2780 [10] = test: Growth inhibition of A2780 cells by SRB assay in presence of dipyridamole; format: functional, cell-based; conditions: Homo sapiens
Summary of the method: as §2

[11] = Growth inhibition of H292 cells by SRB assay; format: functional, cell-based; conditions: Homo sapiens, NCI-H292
Summary of the method: as §1

[12] = Growth inhibition of H292 cells by SRB assay in presence of dipyridamole; format: functional, cell-based; conditions: Homo sapiens, NCI-H292
Summary of the method: as §2

CCRF-CEM [13] = test: Growth inhibition of CEM cells by MTT assay in presence of dipyridamole; conditions: Homo sapiens
A549 [14] = test: Growth inhibition of A549 cells by SRB assay; format: functional, cell-based; conditions: Homo sapiens
Summary of the method: as §1

SW1573 [15] = test: Growth inhibition of SW1573 cells by SRB assay in presence of dipyridamole; format: functional, cell-based; conditions: Homo sapiens
Summary of the method: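 SW1573 cells cultured in DMEM, 10% FCS, 20 mM HEPES, 37 °C, 5% CO2. Plated at 5000 cells/well and given graded drug concentrations with the nucleoside transport inhibitor dipyridamole at 1 µM final, for 72 h. SRB read-out at OD 540 or 492 nm. Growth is expressed relative to time-zero and untreated wells.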

A549 [16] = test: Growth inhibition of A549 cells by SRB assay in presence of dipyridamole; format: functional, cell-based; conditions: Homo sapiens
Summary of the method: as §2

Nc1ccn([C@@H]2O[C@H](CO)[C@@H](O)C2(F)F)c(=O)n1 [GEMCITABINE]
IC50 (CCRF-CEM [1]): 100000 nM | IC50 (NCI-H460 [2]): 10 nM | IC50 (CCRF-CEM [3]): 50000 nM | IC50 [4]: 20000 nM | IC50 (SW1573 [5]): 16 nM | IC50 (A2780 [6]): 1.5 nM | IC50 [7]: 20000 nM | IC50 (NCI-H460 [8]): 103 nM | IC50 (CCRF-CEM [9]): 130 nM | IC50 (A2780 [10]): 15 nM | IC50 [11]: 13 nM | IC50 [12]: 210 nM | IC50 (CCRF-CEM [13]): 1000 nM | IC50 (A549 [14]): 14 nM | IC50 (SW1573 [15]): 275 nM | IC50 (A549 [16]): 225 nM

From ChEMBL document CHEMBL1146216, “Synthesis and biological activity of a gemcitabine phosphoramidate prodrug” (J Med Chem, 2007)
